We go through 5 molecules from publication PMC3696402 (Neuropharmacology, 2013).

One assay concerns histamine H1 GPCRs. As to conditions: previous studies; ref Bucholtz et al., 2009; cited from earlier work.
Assay [1] concerns C57Bl/6J male mice. The assay is described as follows: DOI-elicited head-twitch response. Type of assay: in vivo. Particulars: for DOI-elicited HTR (responses) after pretreatment: 30 mg/kg i.p. pretreatment before 1 mg/kg (−)-DOI; for DOI-elicited HTRs after oral administration: 30 mg/kg oral (gavage) 20 min before (−)-DOI 1.0 mg/kg; for ED50 value (±95% CL), 50% attenuation of the DOI-elicited response: i.p. pretreatment before 1 mg/kg (−)-DOI; for Number of head-twitches: 10-min session. A digest of the protocol:
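Male C57Bl/6J mice (Jackson, pair-housed, ~8 weeks old on arrival, ≥1 week acclimation), tested mid-light phase after 30 min room habituation. Test compound or saline (sterile saline, 0.01 ml/g) given i.p. 10 min, or orally by gavage 20 min, before (−)-DOI (0.1–1.0 mg/kg) or saline. Ten min after DOI, head twitches counted over 10 min by a blind observer. ED50 reported with 95% CL.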

Assay [2] deals with T1, 5HT2A receptors (Homo sapiens, UniProt P28223). The assay is described as follows: PLC activation and [3H]-IP formation in HEK cells. As to conditions: for 5HT2A Function (activation of PLC/IP formation): at 10 μM. It counts as cell-based.
T1 sequence (P28223 whole entry, canonical isoform): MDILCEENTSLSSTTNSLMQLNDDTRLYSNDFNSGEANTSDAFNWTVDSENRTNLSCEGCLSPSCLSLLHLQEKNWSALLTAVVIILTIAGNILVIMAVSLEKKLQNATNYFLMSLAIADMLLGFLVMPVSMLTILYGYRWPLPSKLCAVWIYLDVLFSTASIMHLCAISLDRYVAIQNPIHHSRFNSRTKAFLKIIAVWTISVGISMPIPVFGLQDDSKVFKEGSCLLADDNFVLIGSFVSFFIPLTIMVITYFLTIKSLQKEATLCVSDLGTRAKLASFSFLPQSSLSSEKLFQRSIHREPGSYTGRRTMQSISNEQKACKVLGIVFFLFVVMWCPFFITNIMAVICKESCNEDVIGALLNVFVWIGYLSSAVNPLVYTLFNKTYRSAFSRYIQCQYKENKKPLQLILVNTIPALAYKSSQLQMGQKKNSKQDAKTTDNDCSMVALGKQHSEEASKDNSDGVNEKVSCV
For assay [3], the target named is T1, 5HT2A receptors. Kind of assay: Radioreceptor competition binding, [3H]-ketanserin, HEK membranes. As to conditions: read-out: 5HT2A Ki ± SEM; [3H]-ketanserin 2.0 nM, 1.0 h at 37°C. A digest of the protocol: (§1)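 HEK-293 cells transiently transfected (Lipofectamine 2000, 24–48 h) with human receptor cDNA (5HT2C: unedited INI isoform). Membranes in 50 mM Tris, 10 mM MgCl2, 0.1 mM EDTA; 3–5 μg protein per well. Nonspecific binding defined with 10 μM mianserin. Separated by GF/B filtration with five 50 mM Tris-HCl washes, then scintillation counting. Triplicates, at least 3 experiments; IC50 converted to Ki by Cheng–Prusoff.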

For assay [4], the target named is T2, 5HT2C receptors (Homo sapiens, UniProt P28335).
T2 sequence (P28335 33-458): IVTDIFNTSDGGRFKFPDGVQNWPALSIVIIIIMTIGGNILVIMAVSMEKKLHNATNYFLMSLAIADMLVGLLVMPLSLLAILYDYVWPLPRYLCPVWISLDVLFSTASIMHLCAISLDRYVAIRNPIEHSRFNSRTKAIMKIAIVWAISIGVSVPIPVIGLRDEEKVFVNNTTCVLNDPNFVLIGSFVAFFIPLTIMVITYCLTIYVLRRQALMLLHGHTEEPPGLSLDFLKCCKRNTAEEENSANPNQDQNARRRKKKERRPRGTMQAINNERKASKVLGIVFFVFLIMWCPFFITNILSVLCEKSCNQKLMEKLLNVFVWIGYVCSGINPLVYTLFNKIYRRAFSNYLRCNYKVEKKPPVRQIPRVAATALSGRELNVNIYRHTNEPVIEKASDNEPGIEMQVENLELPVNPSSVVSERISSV
Kind of assay: Radioreceptor competition binding, [3H]-mesulergine, HEK membranes. Particulars: read-out: 5HT2C Ki ± SEM; [3H]-mesulergine 1.4 nM, 1.0 h at 37°C. A digest of the protocol: as §1

Assay [5] has as its target T2, 5HT2C receptors. Kind of assay: PLC activation and [3H]-IP formation in HEK cells. Type of assay: cell-based. Particulars: for EC50: read-out: 5HT2C EC50±SEM, [3H]-IP formation, 30 min incubation.
Assay [6] concerns the target T3, 5HT2B receptors (Homo sapiens, UniProt P41595). Kind of assay: Radioreceptor competition binding, [3H]-mesulergine, HEK membranes. As to conditions: read-out: 5HT2B Ki ± SEM; [3H]-mesulergine 1.95 nM, 1.0 h at 37°C. A digest of the protocol: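 Membranes came from HEK-293 cells transfected with 24 μg human 5HT2B cDNA (Lipofectamine 2000, 24–48 h) and collected in 50 mM Tris, 10 mM MgCl2, 0.1 mM EDTA. […] Nonspecific binding: 10 μM mianserin. Filtered on GF/B, washed five times with Tris-HCl, scintillation counted. Triplicates, ≥3 experiments.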

Assay [7] deals with C57Bl/6J male mice. Kind of assay: Palatable meal eating. It counts as in vivo. Particulars: for Eating (pellets consumed) as % of baseline levels: 24 mg/kg i.p. 15 min before 30-min access to Crunchies; for ED50 value (±95% CL), 50% attenuation of consumption: i.p. 15 min before 30-min access to Crunchies. A digest of the protocol:
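Singly housed male C57Bl/6J mice (Harlan) with chow and water ad lib. In home cages, 10 sweet pellets (~190 mg, 3.5 kcal/g) were offered five days/week, with access tapered to 30 min/day. After ~2 weeks of stable intake, test compound was given i.p. (2 ml/kg, sterile saline) 15 min before access. Pellets eaten were counted. ED50 reported with 95% CL.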

The subject of assay [8] is C57Bl/6J male mice. Kind of assay: Locomotor activity. Type of assay: in vivo.
Assay [9] concerns the target adenosine, adrenergic, benzodiazepine, cholinergic, dopamine, GABAA, histamine H2, H3, H4, NMDA/PCP, opiate, and serotonin 5-HT1A, 5-HT1B, receptors. Kind of assay: Preliminary off-target binding studies. Particulars: read-out: Ki (off-target receptors), comparatively low (Ki > 0.5 μM) or very low (Ki > 1 μM) affinity, initial results, PDSP 2012.
Assay [10] has as its target T3, 5HT2B receptors. Kind of assay: PLC activation and [3H]-IP formation in HEK cells. It counts as cell-based. As to conditions: at 10 μM.
Where [11] appears, read: 3 mg/kg i.p. with DOI (1 mg/kg).
Setting [12] is: 10 mg/kg i.p. with DOI (1 mg/kg).
The mark [13] stands for this setting: 10 mg/kg i.p. with saline (no DOI).
The mark [14] stands for this setting: 30 mg/kg i.p. with DOI (1 mg/kg).
The mark [15] stands for this setting: 30 mg/kg i.p. with saline (no DOI).
Where [16] appears, read: 30 mg/kg oral pretreatment before 1.0 mg/kg DOI.

Each structure is given as a SMILES string. Where only a bound is given, the exact number is not on record here.

T3 sequence (P41595 whole entry): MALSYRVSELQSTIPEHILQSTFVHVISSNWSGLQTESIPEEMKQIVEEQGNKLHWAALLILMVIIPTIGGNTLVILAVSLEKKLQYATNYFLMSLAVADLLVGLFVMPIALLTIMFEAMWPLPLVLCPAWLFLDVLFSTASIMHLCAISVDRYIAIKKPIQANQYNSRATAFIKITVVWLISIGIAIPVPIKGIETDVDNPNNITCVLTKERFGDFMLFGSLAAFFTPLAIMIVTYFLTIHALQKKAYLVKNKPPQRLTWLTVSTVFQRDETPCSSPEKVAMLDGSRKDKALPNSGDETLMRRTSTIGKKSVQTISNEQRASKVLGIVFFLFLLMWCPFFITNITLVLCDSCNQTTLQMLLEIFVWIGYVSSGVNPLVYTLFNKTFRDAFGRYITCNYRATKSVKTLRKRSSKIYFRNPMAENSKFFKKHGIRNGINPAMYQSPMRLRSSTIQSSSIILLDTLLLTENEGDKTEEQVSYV

As for `CN(C)[C@@H]1Cc2ccccc2[C@@H](c2ccccc2)C1` (relative stereo) [(−)-trans-PAT, (−)-(2S, 4R)-trans-4-phenyl-N,N-dimethyl-2-aminotetralin, reference compound], the “Affinity at histamine H1 GPCRs” value with histamine H1 GPCRs is on record as “high affinity”.

As for `CN(C)[C@@H]1Cc2ccccc2[C@@H](c2ccc(Cl)cc2)C1` (stereo in doubt) [(−)-p-Cl-PAT, (−)-(2S, 4R)-trans-4-(4′-chlorophenyl)-N,N-dimethyl-2-aminotetralin], in the assay with C57Bl/6J male mice [1], the “DOI-elicited HTR (responses) after pretreatment” value is reported as 13. The “DOI-elicited HTRs after oral administration” value (“DOI-elicited HTRs” below) with C57Bl/6J male mice [1] turned out to be 18.25. In addition, the “ED50 value (±95% CL), 50% attenuation of the DOI-elicited response” value in the assay with C57Bl/6J male mice [1] is given as 20.1 (14.0–28.8) mg/kg. Besides, the “5HT2A Function (activation of PLC/IP formation)” value on 5HT2A receptors [2] is recorded as “No Activation ^1”. Further, the Ki at 5HT2A receptors [3] was 240 ± 32 nM; at 5HT2C receptors [4], 130 ± 16 nM; on 5HT2B receptors [6], 300 ± 30 nM; in assay [9], more than 500 nM. In addition, on 5HT2C receptors [5], the “Function at the 5HT2C receptor (efficacy compared to 5HT)” value is listed as “partial agonists”. Moreover, the EC50 on 5HT2C receptors [5] is 1650 ± 149 nM. The “Eating (pellets consumed) as % of baseline levels” value in the assay on C57Bl/6J male mice [7] amounted to 36.4%. Also, the “ED50 value (±95% CL), 50% attenuation of consumption” value with C57Bl/6J male mice [7] was 21.3 (18.5–24.4) mg/kg. Further, the “Distance travelled (mean ± s.e.m.)” value was found to be 3386 ± 150 cm in the assay with C57Bl/6J male mice [8] (setting [11]); 3064 ± 309 cm in the assay on C57Bl/6J male mice [8] (setting [12]); 3097 ± 937 cm with C57Bl/6J male mice [8] (setting [13]); 1889 ± 191 cm in the assay on C57Bl/6J male mice [8] (setting [14]); 1994 ± 165 cm with C57Bl/6J male mice [8] (setting [15]); 1944 ± 654 cm with C57Bl/6J male mice [8] (setting [16]). For the same molecule, the “5HT2B Function (activation of PLC/IP formation)” value on 5HT2B receptors [10] is recorded as “No Activation ^1”.

On to `CN(C)[C@H]1Cc2ccccc2[C@H](c2ccc(Cl)cc2)C1` (stereo in doubt) [(+)-p-Cl-PAT, (+)-(2R, 4S)-trans-4-(4′-chlorophenyl)-N,N-dimethyl-2-aminotetralin], for which the “DOI-elicited HTR (responses) after pretreatment” value in the assay on C57Bl/6J male mice [1] worked out at 3.3. Also, the “DOI-elicited HTRs” value in the assay on C57Bl/6J male mice [1] turned out to be 8.5. Also, the “ED50 value (±95% CL), 50% attenuation of the DOI-elicited response” value in the assay on C57Bl/6J male mice [1] is reported as 8.2 (5.4–12.4) mg/kg. Also, the “pA2 (competitive antagonism of 5HT activation of 5HT2A-mediated [3H]-IP formation)” value on 5HT2A receptors [2] (Schild analysis versus 5HT) came out at 6.21 ± 0.55. Moreover, on 5HT2A receptors [2], the “5HT2A Function (activation of PLC/IP formation)” value was “No Activation”. Also, the Ki at 5HT2A receptors [3] is 42 ± 6 nM; at 5HT2C receptors [4], 45 ± 7 nM; at 5HT2B receptors [6] it was 80 ± 10 nM; in [9] it was more than 500 nM. The “Function at the 5HT2C receptor (efficacy compared to 5HT)” value at 5HT2C receptors [5] is “partial agonists”. For the same molecule, the “Potency at 5HT2C relative to (−)-p-Cl-PAT” value on 5HT2C receptors [5] (ratio of EC50 values) is “about 12 times”. Moreover, the concentration for a half-maximal effect (EC50) at 5HT2C receptors [5] amounted to 140 ± 20 nM. For the same molecule, in the assay on C57Bl/6J male mice [7], the “Eating (pellets consumed) as % of baseline levels” value was 15.9%. In the assay on C57Bl/6J male mice [7], the “ED50 value (±95% CL), 50% attenuation of consumption” value was 14.8 (11.8–18.7) mg/kg. The “Distance travelled (mean ± s.e.m.)” value was 3523 ± 518 cm in the assay on C57Bl/6J male mice [8] (setting [11]); 2216 ± 98 cm in the assay with C57Bl/6J male mice [8] (3 mg/kg i.p. with saline (no DOI)); 2557 ± 99 cm with C57Bl/6J male mice [8] (setting [12]); 2142 ± 124 cm in the assay with C57Bl/6J male mice [8] (setting [13]); 1329 ± 434 cm in the assay with C57Bl/6J male mice [8] (setting [14]); 870 ± 502 cm in the assay with C57Bl/6J male mice [8] (setting [15]). For the same molecule, the “Distance travelled (mean ± s.e.m.)” value in the assay with C57Bl/6J male mice [8] (setting [16]) was found to be 1586 ± 398 cm. The “5HT2B Function (activation of PLC/IP formation)” value at 5HT2B receptors [10] is given as “No Activation ^1”.

For the molecule `COc1cc(CC(C)N)c(OC)cc1I.Cl` (single isomer, unassigned; (-)) [(−)-DOI, (−)-2,5-dimethoxy-4-iodoamphetamine hydrochloride, reference compound], the values for the Number of head-twitches with C57Bl/6J male mice [1] (0.1 mg/kg (−)-DOI preceded by a saline injection), in the assay with C57Bl/6J male mice [1] (0.3 mg/kg (−)-DOI preceded by a saline injection) and in the assay on C57Bl/6J male mice [1] (1.0 mg/kg (−)-DOI preceded by a saline injection) were 6, 22 and 45, respectively. Further, the “Number of HTRs” value in the assay on C57Bl/6J male mice [1] ((−)-DOI 1.0 mg/kg following oral saline administration) is reported as 37.5. Also, the “Distance travelled (mean ± s.e.m.)” value worked out at 2829 ± 481 cm in the assay on C57Bl/6J male mice [8] (saline pretreatment, (−)-DOI 0.1 mg/kg); 2804 ± 353 cm in the assay on C57Bl/6J male mice [8] (saline pretreatment, (−)-DOI 0.3 mg/kg); 3626 ± 392 cm with C57Bl/6J male mice [8] (saline pretreatment, (−)-DOI 1.0 mg/kg).

On to `CN(C)[C@H]1Cc2ccccc2[C@H](c2ccc(Cl)cc2)C1` (stereo in doubt) [(±) p-Cl-PAT, racemic trans-4-(4′-chlorophenyl)-N,N-dimethyl-2-aminotetralin], for which, in the assay on C57Bl/6J male mice [1], the “DOI-elicited HTRs” value turned out to be 13.25. In addition, in the assay on C57Bl/6J male mice [8] (setting [16]), the “Distance travelled (mean ± s.e.m.)” value was 1662 ± 468 cm. For the same molecule, the “Affinity at histamine H1 GPCRs” value with histamine H1 GPCRs is recorded as “high affinity”.
